Data on 14 molecules can be found in ChEMBL document CHEMBL1128463, “Design, synthesis, and antiviral activity of certain 2,5,6-trihalo-1-(beta-D-ribofuranosyl)benzimidazoles” (J Med Chem, 1995).

The test system of experiment [1] is Human betaherpesvirus 5. The experiment in a line: Compound was evaluated for the antiviral activity against HCMV determined by using Plaque assay. It is filed as functional, organism-based. In short, it runs like this: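 Towne strain HCMV (plaque-purified P0) on HFF monolayers, about 100 PFU/cm², 2 h adsorption at 37 °C. Compounds added in growth medium, four to eight concentrations, duplicate wells. Incubated 7–10 days at 37 °C, then crystal violet stain and microscopic plaque count. Percent plaque reduction versus no-drug wells, regressed on log concentration to give IC50.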

The subject of experiment [2] is Human betaherpesvirus 5. The experiment in a line: Compound was evaluated for the antiviral activity against HCMV determined by using Yield reduction assay. Format: functional. In a few lines:
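HFF cells at 12 500 cells/well, infected with Towne HCMV at MOI 0.5–1 PFU/cell. Compounds added after adsorption, 1:3 serial dilutions spanning about 1000-fold (e.g. 100–0.14 μM), in duplicate. 7 days at 37 °C, one freeze-thaw, then progeny titred by plaque count on fresh HFF plates. Reported as IC90.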

For experiment [3], the system named is Human alphaherpesvirus 1. The experiment in a line: Compound was evaluated for the antiviral activity against HSV-1 determined by using ELISA method. Format: functional, organism-based. In a few lines: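 HSV-1 (KOS strain in most experiments) at 100 PFU/well on BSC-1 cells (10 000/well), drug in quadruplicate, 3–5 days at 37 °C. Wells blocked, probed with HRP-conjugated rabbit anti-HSV-1 antibody, developed with tetramethylbenzidine and read at 450 and 570 nm. Percent absorbance reduction versus virus-only wells; IC50 from regression on log concentration.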
For orientation: An ELISA detects its analyte on a solid surface through an enzyme-linked reagent.

Experiment [4] relates to HFF. The experiment in a line: Compound was evaluated for the visual cytotoxicity scored on HFF cells at time of HCMV plaque enumeration. Format: functional, cell-based. As to conditions: Homo sapiens. In short, it runs like this:
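Stationary HFF cells not affected by virus in the HCMV plaque assay, inspected microscopically for cytotoxicity when plaques were counted (after 7–10 days at 37 °C). Reported as IC50.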

Experiment [5] concerns KB. The experiment in a line: Compound was evaluated for the inhibition of KB cell growth determined in quadruplicate assay. It is filed as functional, cell-based. Particulars: Homo sapiens. In short, it runs like this: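 KB cells at 3000–5000/well, compound added in quadruplicate at six to eight concentrations, 48 h at 37 °C (about two population doublings). Cells fixed with ethanol, stained with crystal violet, eluted dye read at 570 nm. IC50 from regression of percent inhibition on log concentration.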

SMILES strings stand for the structures.

Turning to `Nc1nc2cc(Cl)c(Cl)cc2n1C1O[C@H](CO)[C@@H](O)[C@H]1O` (some centres not stated), the IC50 (usually the concentration that gives 50% inhibition) came out at 40 µM in experiment [1], 50 µM in experiment [3], 32 µM in experiment [4] and 40 µM in experiment [5]. The 90% effect level in experiment [2] (IC90) was put at 8 µM.
Consider `O=[N+]([O-])c1c(Cl)c(Cl)cc2c1nc(O)n2C1O[C@H](CO)[C@@H](O)[C@H]1O` (some centres not stated), for which the concentration for half-maximal inhibition (IC50) was greater than 100 µM in experiment [1], greater than 100 µM in experiment [3] and 100 µM in experiment [4].
With `Clc1nc2cc(Cl)c(Cl)cc2[nH]1`, the IC50 in experiment [1] is 6.4 µM; in experiment [3] it was 51 µM; in experiment [4] it was 24 µM; in experiment [5] it was 19 µM.
As for `OC[C@H]1O[C@H](n2c(Br)nc3cc(Cl)c(Cl)cc32)[C@@H](O)[C@H]1O`, the 50% inhibitory concentration (IC50) in experiment [1] is 0.7 µM; in experiment [3] it was 130 µM; in experiment [4] it was 118 µM; in experiment [5], greater than 100 µM. Also, the 90% effect level in experiment [2] (IC90) was put at 0.2 µM.
Regarding `OC[C@H]1OC(n2c(I)nc3cc(Cl)c(Cl)cc32)[C@H](O)[C@@H]1O` (some centres not stated), the half-maximal inhibitory concentration (IC50) in experiment [1] is 30 µM; in experiment [3], 21 µM; in experiment [4], 118 µM; in experiment [5], 23 µM. Besides, the 90% effect level in experiment [2] (IC90) was put at 26 µM.
Consider `CC(=O)OC[C@H]1O[C@@H](n2c(Cl)nc3cc(Cl)c(Cl)cc32)[C@H](OC(C)=O)[C@@H]1OC(C)=O`, for which the values for the IC50 in experiment [1], in experiment [4] and in experiment [5] were 2 µM, 100 µM and greater than 100 µM, respectively. Also, the 90% effect level in experiment [2] (IC90) was put at 0.2 µM.
As to `CC(=O)OC[C@H]1O[C@@H](n2c(Br)nc3cc(Cl)c(Cl)cc32)[C@H](OC(C)=O)[C@@H]1OC(C)=O`, the half-maximal inhibitory concentration (IC50) in experiment [1] was 1.5 µM; in experiment [3] it was greater than 100 µM; in experiment [4], 100 µM; in experiment [5], 25 µM. Moreover, the 90% effect level in experiment [2] (IC90) was put at 0.2 µM.
In turn, `O=C(O)P(=O)(O)O` [FOSCARNET SODIUM] gave an IC50 in experiment [4] greater than 100 µM.
On to `OC[C@H]1O[C@@H](n2cnc3cc(Cl)c(Cl)cc32)[C@H](O)[C@@H]1O` [DICHLORORIBOBENZIMIDAZOLE], for which the IC90 (as a rule, the concentration needed for an effect of 90%) in experiment [2] was found to be 19 µM. Besides, the IC50 in experiment [4] amounted to 24 µM; in experiment [5], 36 µM.
On to `Nc1nc2cc(Cl)c(Cl)cc2[nH]1`, for which the IC50 in experiment [1] is 100 µM; in experiment [3], greater than 100 µM; in experiment [4] it was 100 µM; in experiment [5], greater than 100 µM.
`Nc1nc2c(ncn2COC(CO)CO)c(=O)[nH]1` [GANCICLOVIR]: the IC90 in experiment [2] was determined as 1.6 µM. In addition, the IC50 in experiment [4] and in experiment [5] was greater than 100 µM each time.
As for `Clc1cc2nc(Br)[nH]c2cc1Cl`, the IC50 in experiment [1] was 12 µM; in experiment [4] it was 21 µM; in experiment [5] it was 56 µM.
`OC[C@H]1O[C@@H](n2c(Cl)nc3cc(Cl)c(Cl)cc32)[C@H](O)[C@@H]1O`: the concentration for half-maximal inhibition (IC50) came out at 2.9 µM in experiment [1], 102 µM in experiment [3], 238 µM in experiment [4] and 210 µM in experiment [5]. In experiment [2], this molecule gave an IC90 of 1.4 µM.
Take `OC[C@H]1OC(n2c(O)nc3cc(Cl)c(Cl)cc32)[C@H](O)[C@@H]1O` (some centres not stated): the IC50 is greater than 100 µM in experiment [1] and 100 µM in experiment [4].
